Converted amounts (≈) assume the structure as drawn. The source made the active and inactive calls. No cut-off for these calls is given here.
How the values were obtained:
Micrococcus luteus = assay: Antibacterial activity against Micrococcus luteus ATCC 10240 at 200 ug/mL; format: functional, organism-based
Salmonella typhimurium = assay: Antibacterial activity against Salmonella Typhimurium ATCC 14028 at 200 ug/mL; format: functional, organism-based; details: Salmonella enterica subsp. enterica serovar Typhimurium
Escherichia coli = assay: Antibacterial activity against Escherichia coli ATCC 11775 at 200 ug/mL; format: functional, organism-based
[1] = Inhibition of Staphylococcus aureus sortase B
Outline: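 Recombinant sortase B enzyme; inhibition given as EC50 in µg/mL.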

Proteus vulgaris = assay: […] activity against Proteus vulgaris ATCC 3851 at 200 ug/mL; format: functional, organism-based
Trichophyton rubrum = assay: Antifungal activity against Trichophyton rubrum IFO 6204 at 200 ug/mL; format: functional, organism-based
Bacillus subtilis = assay: Antibacterial activity against Bacillus subtilis ATCC 6633 at 200 ug/mL; format: functional, organism-based
Candida albicans = assay: Antifungal activity against Candida albicans ATCC 10231 at 200 ug/mL; format: functional, organism-based
Klebsiella pneumoniae = assay: Antibacterial activity against Klebsiella pneumoniae ATCC 10031 at 200 ug/mL; format: functional, organism-based
[2] = test system: Trichophyton mentagrophytes; assay: Antifungal activity against Trichophyton mentagrophytes IFO 40996 at 200 ug/mL; format: functional, organism-based
Staphylococcus aureus = assay: Antibacterial activity against Staphylococcus aureus ATCC 6538 at 200 ug/mL; format: functional, organism-based

## O=C1CCC(=O)NCCCCCN(O)C(=O)CCC(=O)NCCCCCN(O)C(=O)CCC(=O)NCCCCCN1 [DEHYDROXYNOCARDAMINE]
Micrococcus luteus
  Activity: inactive
Salmonella typhimurium
  Activity: inactive
Escherichia coli
  Activity: inactive
[1]
  EC50: 88.3 µg/mL (≈ 151 µM)
Proteus vulgaris
  Activity: inactive
Trichophyton rubrum
  Activity: inactive
Bacillus subtilis
  Activity: inactive
Candida albicans
  Activity: inactive
Klebsiella pneumoniae
  Activity: inactive
[2]
  Activity: inactive
Staphylococcus aureus
  Activity: inactive

## O=C1CCC(=O)N(O)CCCCCNC(=O)CCC(=O)N(O)CCCCNC(=O)CCC(=O)N(O)CCCCCN1 [DESMETHYLENYLNOCARDAMINE]
Micrococcus luteus
  Activity: inactive
Salmonella typhimurium
  Activity: inactive
Escherichia coli
  Activity: inactive
[1]
  EC50: 126.4 µg/mL (≈ 215 µM)
Proteus vulgaris
  Activity: inactive
Trichophyton rubrum
  Activity: inactive
Bacillus subtilis
  Activity: inactive
Candida albicans
  Activity: inactive
Klebsiella pneumoniae
  Activity: inactive
[2]
  Activity: inactive
Staphylococcus aureus
  Activity: inactive

## O=C1CCC(=O)N(O)CCCCCNC(=O)CCC(=O)N(O)CCCCCNC(=O)CCC(=O)N(O)CCCCCN1 [NOCARDAMINE]
Micrococcus luteus
  Activity: inactive
Salmonella typhimurium
  Activity: inactive
Escherichia coli
  Activity: inactive
[1]
  EC50: > 200 µg/mL
Proteus vulgaris
  Activity: inactive
Trichophyton rubrum
  Activity: inactive
Bacillus subtilis
  Activity: inactive
Candida albicans
  Activity: inactive
Klebsiella pneumoniae
  Activity: inactive
[2]
  Activity: inactive
Staphylococcus aureus
  Activity: inactive
